Active and inactive are the calls of the source. No cut-off for these calls is given here.
What was measured:
A549 = assay: Antiproliferative activity against human A549 cells assessed as cell growth inhibition after 72 hrs by MTT assay; format: functional, cell-based; conditions: A549, 72 h
Method in brief: (§1)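 HepG2, A549 or MDA-MB-231 cells grown in DMEM with 10% FBS and penicillin/streptomycin at 37 °C, 5% CO2. Seeded at 3×10^3 per well, left 24 h, then exposed to a range of concentrations for 72 h. MTT added for 4 h, formazan dissolved in DMSO, absorbance read at 550 nm. Mean ± SD, n=3.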

HepG2 [1] = assay: Induction of apoptosis in human HepG2 cells assessed as necrotic cells at 5 uM measured after 48 hrs by Annexin V-FITC/propidium iodide staining based flow cytometry (reference value: 0.22%); format: functional
Method in brief: (§2)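 HepG2 cells incubated with the stated concentrations for 48 h, harvested, and stained with Annexin V-FITC and propidium iodide protected from light. Viable, early apoptotic, late apoptotic and necrotic fractions quantified by flow cytometry. Mean ± SD, n=3.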

HepG2 [2] = assay: Antiproliferative activity against human HepG2 cells assessed as cell growth inhibition after 72 hrs by MTT assay; format: functional, cell-based; conditions: HepG2, 72 h; method in brief: as §1
HepG2 [3] = assay: Induction of apoptosis in human HepG2 cells assessed as viable cells at 10 uM measured after 48 hrs by Annexin V-FITC/propidium iodide staining based flow cytometry (reference value: 95.6%); format: functional; conditions: read-out: Activity; method in brief: as §2
HepG2 [4] = assay: Antiproliferative activity against human HepG2 cells assessed as cell viability at 0.5 uM measured after 5 days in presence of 10 uM palmitate by MTT assay relative to control; format: functional; conditions: HepG2, 120 h, time 5 day, read-out: Activity
Method in brief: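 HepG2 treated with 0.5 μM plus 0, 10 or 25 μM palmitate for 1, 3 and 5 days. Palmitate was complexed with 5% fatty-acid-free BSA from a 5 mM solution, then diluted in serum-free DMEM to final concentration. Viability (% control) by MTT. Mean ± SD, n=3.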

HepG2 [5] = assay: Cell cycle arrest in human HepG2 cells assessed as accumulation at G2/M phase at 10 uM measured after 48 hrs by propidium iodide staining based flow cytometry (reference value: 13.58%); format: functional
HepG2 [6] = assay: Antiproliferative activity against human HepG2 cells assessed as combination index at 0.7 uM measured after 72 hrs in presence of 1.4 uM doxorubicin by MTT assay; format: functional
HepG2 [7] = assay: Induction of apoptosis in human HepG2 cells assessed as chromatin shrinkage at 1 to 10 uM measured after 48 hrs by Hoechst 33258 staining based fluorescence microscopic analysis; format: functional, cell-based; conditions: dose 1-10 µM
Method in brief: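 HepG2 cells exposed to varying concentrations for 48 h in 6-well plates. Stained with Hoechst 33258 in the dark for 20 min, then nuclear morphology inspected by fluorescence microscopy.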

HepG2 [8] = assay: Cell cycle arrest in human HepG2 cells assessed as accumulation at G0/G1 phase measured after 48 hrs by propidium iodide staining based flow cytometry; format: functional; conditions: dose 1-10 µM
HepG2 [9] = assay: Antiproliferative activity against human HepG2 cells assessed as cell growth inhibition at 10 uM after 72 hrs by MTT assay relative to control; format: functional; conditions: read-out: GI
Method in brief: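 Cells were DMEM/10% FBS cultures at 37 °C, 5% CO2, seeded at 3×10^3 per well and exposed for 72 h after 24 h attachment. Read-out was MTT with formazan in DMSO and absorbance at 550 nm, expressed as inhibition rate versus control.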

HepG2 [10] = assay: Antiproliferative activity against human HepG2 cells assessed as combination index at 0.35 uM measured after 72 hrs in presence of 0.7 uM doxorubicin by MTT assay; format: functional
HepG2 [11] = assay: Cell cycle arrest in human HepG2 cells assessed as accumulation at S phase at 10 uM measured after 48 hrs by propidium iodide staining based flow cytometry (reference value: 30.18%); format: functional
HepG2 [12] = assay: Antiproliferative activity against human HepG2 cells assessed as combination index at 0.175 uM measured after 72 hrs in presence of 0.35 uM doxorubicin by MTT assay; format: functional
HepG2 [13] = assay: Cell cycle arrest in human HepG2 cells assessed as accumulation at G2/M phase at 1 uM measured after 48 hrs by propidium iodide staining based flow cytometry (reference value: 13.58%); format: functional
HepG2 [14] = assay: Cell cycle arrest in human HepG2 cells assessed as reduction in CDK4 expression at 10 uM measured after 48 hrs by Western blot analysis relative to control; format: functional; design: scale not given: the % may be the effect or the level left
Method in brief: (§3)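 HepG2 cells treated for 48 h and lysed. Lysates cleared at 12000 rpm for 15 min and protein measured by BCA. Run on SDS-PAGE, transferred to PVDF, blocked in 5% BSA, primary antibody at 4 °C overnight, then DyLight 800 secondary. Infrared imaging and densitometry against β-actin. Mean ± SD, n=3.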

HepG2 [15] = assay: Induction of apoptosis in human HepG2 cells assessed as late apoptotic cells at 1 uM measured after 48 hrs by Annexin V-FITC/propidium iodide staining based flow cytometry (reference value: 0.19%); format: functional; method in brief: as §2
HepG2 [16] = assay: Induction of apoptosis in human HepG2 cells assessed as early apoptotic cells at 10 uM measured after 48 hrs by Annexin V-FITC/propidium iodide staining based flow cytometry (reference value: 4.03%); format: functional; method in brief: as §2
HepG2 [17] = assay: Induction of apoptosis in human HepG2 cells assessed as increase in Bax expression measured after 48 hrs by Western blot analysis; format: functional, cell-based; conditions: dose 1-10 µM
Method in brief: (§4)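 Western blots for Bcl-2, Bax, cleaved caspase-3 and cleaved PARP in HepG2 cells after 48 h treatment (1, 5, 10 μM for PARP). Lysates cleared, protein quantified by BCA, run on SDS-PAGE to PVDF, blocked in 5% BSA, primary overnight at 4 °C, DyLight 800 secondary. Infrared scanning and densitometry normalized to β-actin. Mean ± SD, n=3.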

HepG2 [18] = assay: Induction of apoptosis in human HepG2 cells assessed as necrotic cells at 1 uM measured after 48 hrs by Annexin V-FITC/propidium iodide staining based flow cytometry (reference value: 0.22%); format: functional; method in brief: as §2
HepG2 [19] = assay: Induction of apoptosis in human HepG2 cells assessed as viable cells at 1 uM measured after 48 hrs by Annexin V-FITC/propidium iodide staining based flow cytometry (reference value: 95.6%); format: functional; conditions: read-out: Activity; method in brief: as §2
HepG2 [20] = assay: Induction of apoptosis in human HepG2 cells assessed as viable cells at 5 uM measured after 48 hrs by Annexin V-FITC/propidium iodide staining based flow cytometry (reference value: 95.6%); format: functional; conditions: read-out: Activity
HepG2 [21] = assay: Cell cycle arrest in human HepG2 cells assessed as reduction in cyclin D1 expression measured after 48 hrs by Western blot analysis; format: functional, cell-based; conditions: dose 1-10 µM; method in brief: as §3
HepG2 [22] = assay: Cell cycle arrest in human HepG2 cells assessed as accumulation at G0/G1 phase at 10 uM measured after 48 hrs by propidium iodide staining based flow cytometry (reference value: 56.24%); format: functional
HepG2 [23] = assay: Induction of apoptosis in human HepG2 cells assessed as increase in caspase-3 activation at 1 to 10 uM measured after 48 hrs by Western blot analysis; format: functional, cell-based; conditions: dose 1-10 µM; method in brief: as §4
Acetyl-CoA carboxylase 1 = Acetyl-CoA carboxylase 1 (Homo sapiens, UniProt Q13085); assay: Inhibition of recombinant human C-terminal His-tagged ACC1 (1 to 2383 residues) expressed in baculovirus infected Sf9 insect cells at 0.1 uM preincubated for 15 mins followed by substrate addition and measured after 60 mins by ADP-glo luminescence assay relative to control
HepG2 [24] = assay: Induction of apoptosis in human HepG2 cells assessed as late apoptotic cells at 10 uM measured after 48 hrs by Annexin V-FITC/propidium iodide staining based flow cytometry (reference value: 0.19%); format: functional; method in brief: as §2

For CC(C)(C)n1cc2c(n1)C(=O)CC1(CCN(C(=O)c3cc(-c4ccncc4)nc4ccccc34)CC1)O2, the IC50 (A549) was 550 nM, the Activity (HepG2 [1]) was 3.72% and the IC50 (HepG2 [2]) was 380 nM. For the same compound, the viability at 10 µM (HepG2 [3]) was 12.2%, the viability at 0.5 µM (HepG2 [4]) was 68.9% and the Activity (HepG2 [5]) was 4.9%. For the same compound, the CI (HepG2 [6]) was 0.599, the Activity (HepG2 [7]) was “Active” and the Activity (HepG2 [8]) was “Dose-dependent effect”. It also gave an inhibition of growth at 10 µM (HepG2 [9]) of 80.1%, a CI (HepG2 [10]) of 0.816 and an Activity (HepG2 [11]) of 6.48%. For the same compound, the CI (HepG2 [12]) was 0.737, the Activity (HepG2 [13]) was 10.86% and the Activity (HepG2 [14]) was 60.76%. For the same compound, the Activity (HepG2 [15]) was 12.7%, the Activity (HepG2 [16]) was 41.6% and the Activity (HepG2 [17]) was “Dose-dependent effect”. It also gave an Activity (HepG2 [18]) of 3.61%, a viability at 1 µM (HepG2 [19]) of 72.1% and a viability at 5 µM (HepG2 [20]) of 44.8%. The Activity (HepG2 [21]) was “Dose-dependent effect”, the Activity (HepG2 [22]) was 88.61% and the Activity (HepG2 [23]) was “Active”. It also gave an inhibition (Acetyl-CoA carboxylase 1) of 86.2% and an Activity (HepG2 [24]) of 45.5%.

Source: ChEMBL document CHEMBL4732112, “Synthesis and in vitro evaluation of novel spiroketopyrazoles as acetyl-CoA carboxylase inhibitors and potential antitumor agents” (Eur J Med Chem, 2021)
